A word on the IC50: it is the concentration that gives 50% inhibition. A lower IC50 goes with greater potency in that assay.

Entries after “also recorded” stand apart in the source; their conditions may differ.

Experimental findings from publication PMC5551971 (ACS chemical biology, 2017) are described below.

Experiment [1] has as its system H322 cells. Put plainly: Immunoblot analysis of PARP1 and caspase 3 cleavage. The experiment is classed as cell-based. (In general: A western blot detects proteins with antibodies after separation by electrophoresis.)
Experiment [2] concerns H322 cells. Put plainly: Immunoblot analysis of γH2AX. The experiment is classed as cell-based. As to conditions: 4 h; for induction of DNA damage (γH2AX): parental H322 and cWEE1 control cells, AZD1775 1 μM or cisplatin 17 μM. The method in brief: (§1)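 H322 cells and H322-derived CRISPR-Cas9 clones were used: WEE1 knockouts made by targeting the exon 1/intron 1 splice site, plus a control clone with WEE1 intact. Cells were exposed for 4 h to 1 μM test compound or to cisplatin (14 μM in the H322/H1648 comparison; 17 μM in the parental/clone comparison). γH2AX and total H2AX were detected by immunoblot, tracking the ~16 kDa and mono-ubiquitinated ~25 kDa γH2AX bands.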

Experiment [3] has as its system H322, A427, H1155 and H1648 NSCLC cells. Put plainly: Cell viability of NSCLC cell lines, 72 h treatment. As to conditions: several NSCLC cell lines, single agent. The class given is cell-based.
Experiment [4] has as its target T1, PLK1 (Homo sapiens, UniProt P53350). Put plainly: In vitro kinase assay panel. The class given is biochemical. To be noted: 100 nM or 1000 nM AZD1775.
The target in the next experiment is SRC (Homo sapiens, UniProt P12931). Put plainly: In vitro kinase assay panel. The class given is biochemical. To be noted: 100 nM or 1000 nM AZD1775.
Chain of SRC (P12931 whole entry): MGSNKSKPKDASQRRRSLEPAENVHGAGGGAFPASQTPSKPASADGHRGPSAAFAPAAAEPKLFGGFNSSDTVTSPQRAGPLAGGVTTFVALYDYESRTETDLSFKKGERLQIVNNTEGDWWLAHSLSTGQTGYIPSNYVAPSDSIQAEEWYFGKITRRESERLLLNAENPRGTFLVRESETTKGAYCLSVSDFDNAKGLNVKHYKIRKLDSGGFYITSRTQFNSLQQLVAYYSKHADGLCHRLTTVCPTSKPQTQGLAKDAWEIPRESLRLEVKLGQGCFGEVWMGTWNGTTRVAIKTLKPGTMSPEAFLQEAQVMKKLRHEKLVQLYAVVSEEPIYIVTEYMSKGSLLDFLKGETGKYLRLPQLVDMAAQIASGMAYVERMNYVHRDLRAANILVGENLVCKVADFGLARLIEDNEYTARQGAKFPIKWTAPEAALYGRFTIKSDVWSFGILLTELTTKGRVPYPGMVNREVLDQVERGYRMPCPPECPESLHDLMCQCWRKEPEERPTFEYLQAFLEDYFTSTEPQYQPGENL
For experiment [5], the target named is T1, PLK1. Put plainly: i-AZD1775 affinity pulldown with AZD1775 competition, PLK1 immunoblot. The experiment is classed as binding. As to conditions: H322 whole cell lysates, 20 μM free AZD1775.
In experiment [6] the test system is cWEE1-KO[18] and cWEE1-KO[19] H322 WEE1 knockout clones. Put plainly: CellTiterGlo viability of H322 WEE1 CRISPR-Cas9 knockout clones. The class given is cell-based. To be noted: 72 h. (In ATP-based viability assays light output follows the ATP content of the culture.)
For experiment [7], the target named is T1, PLK1. Put plainly: In vitro kinase assay. The experiment is classed as biochemical.
A further experiment has as its target LYN (Homo sapiens, UniProt P07948). Put plainly: In vitro kinase assay panel. The class given is biochemical. As to conditions: 100 nM or 1000 nM AZD1775.
In experiment [8] the test system is cWEE1-KO[18] and cWEE1-KO[19] H322 WEE1 knockout clones. Put plainly: Immunoblot analysis of γH2AX in WEE1 CRISPR-Cas9 knockout clones. As to conditions: 4 h, 1 μM AZD1775. The class given is cell-based. The procedure, abridged: as §1

T1 sequence (P53350 whole entry): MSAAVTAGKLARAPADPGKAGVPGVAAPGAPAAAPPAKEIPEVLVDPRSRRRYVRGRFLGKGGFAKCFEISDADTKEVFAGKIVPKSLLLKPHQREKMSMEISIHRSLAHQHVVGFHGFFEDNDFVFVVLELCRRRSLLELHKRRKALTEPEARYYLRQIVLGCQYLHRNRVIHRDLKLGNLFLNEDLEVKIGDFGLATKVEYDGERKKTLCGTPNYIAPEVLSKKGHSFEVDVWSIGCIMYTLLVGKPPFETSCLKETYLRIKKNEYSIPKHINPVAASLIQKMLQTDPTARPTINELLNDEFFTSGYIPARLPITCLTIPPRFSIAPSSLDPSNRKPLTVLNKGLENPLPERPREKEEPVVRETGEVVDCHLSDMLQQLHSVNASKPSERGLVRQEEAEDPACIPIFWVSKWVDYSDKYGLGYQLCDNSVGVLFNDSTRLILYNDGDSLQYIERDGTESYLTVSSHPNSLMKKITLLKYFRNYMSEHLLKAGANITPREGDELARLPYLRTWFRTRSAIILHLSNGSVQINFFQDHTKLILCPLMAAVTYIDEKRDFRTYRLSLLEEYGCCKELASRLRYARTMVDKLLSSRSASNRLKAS
Chain of LYN (P07948 whole entry): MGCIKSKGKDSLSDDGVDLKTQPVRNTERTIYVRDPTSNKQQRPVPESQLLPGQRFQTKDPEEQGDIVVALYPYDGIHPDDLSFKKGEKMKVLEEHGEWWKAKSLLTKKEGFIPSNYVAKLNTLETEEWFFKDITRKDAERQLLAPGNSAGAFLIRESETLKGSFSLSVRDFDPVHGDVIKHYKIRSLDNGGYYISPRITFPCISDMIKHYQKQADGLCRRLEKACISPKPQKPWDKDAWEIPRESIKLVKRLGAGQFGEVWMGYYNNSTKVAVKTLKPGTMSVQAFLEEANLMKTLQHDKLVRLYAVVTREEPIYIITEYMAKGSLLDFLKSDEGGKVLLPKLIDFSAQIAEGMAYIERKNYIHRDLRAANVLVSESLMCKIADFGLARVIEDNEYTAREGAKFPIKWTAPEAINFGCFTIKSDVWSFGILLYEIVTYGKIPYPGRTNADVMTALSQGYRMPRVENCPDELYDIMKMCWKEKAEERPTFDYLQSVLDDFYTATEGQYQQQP

For `CC[C@@H]1C(=O)N(C)c2cnc(Nc3ccc(C(=O)NC4CCN(C)CC4)cc3OC)nc2N1C1CCCC1` [BI-2536], the “apoptosis by PARP1 and caspase 3 cleavage” value with H322 cells [1] (H322 cells, 0.03 μM BI-2536 compared with 1 μM AZD1775) is “strongly induced apoptosis; also recorded: higher degree of apoptosis than 1 μM AZD1775”.

Consider `N.N.[Cl][Pt][Cl]` [cisplatin], for which the “induction of DNA damage (γH2AX)” value in the experiment with H322 cells [2] is recorded as “can induce DNA damage”.

`C=CCn1c(=O)c2cnc(Nc3ccc(N4CCN(C)CC4)cc3)nc2n1-c1cccc(C(C)(C)O)n1` [AZD1775]: in [3], the “inhibition of viability, potency” value is on record as “sub- to low micromolar potency”. In addition, the PLK1 inhibition result at PLK1 [4] is on record as “potent AZD1775 targets”. Further, the SRC inhibition result on SRC was “potent AZD1775 targets”. Also, the “phosphorylation of Serine 139 in histone H2AX (γH2AX)” value in the experiment with H322 cells [2] (H322 cells, 1 μM AZD1775) was “potently increased”. For the same compound, the “induction of DNA damage (γH2AX)” value in the experiment on H322 cells [2] is recorded as “can induce DNA damage”. The “PLK1 enrichment in i-AZD1775 pulldown on competition with AZD1775” value on PLK1 [5] is listed as “completely abrogated its enrichment”. Besides, the “sensitivity of WEE1-reconstituted clone cWEE1-KO[18](RC9)” value in [6] is reported as “completely reversed the sensitizing effect”. In addition, in the experiment with H322 cells [1] (H322 versus H1648 cells, 48 h), the “PARP1 and caspase-3 cleavage (apoptosis induction)” value is given as “markedly more pronounced in H322 cells than in H1648”. In addition, the IC50 against PLK1 [7] was in the range of 22 to 34 nM. Besides, the LYN inhibition result on LYN is “potent AZD1775 targets”. Moreover, the “γH2AX in WEE1 knockout clones” value in experiment [8] is on record as “further increased γH2AX”.
